{
  "source": "ChEMBL document CHEMBL3588826",
  "about": "“Chimeric derivatives of functionalized amino acids and α-aminoamides: compounds with anticonvulsant activity in seizure models and inhibitory actions on central, peripheral, and cardiac isoforms of voltage-gated sodium channels” (Bioorg Med Chem, 2015)",
  "key": {"[1]": {"molecular_target": "Sodium channel protein type 3 subunit alpha (Rattus norvegicus) (UniProt P08104)", "sequence (P08104 whole entry)": "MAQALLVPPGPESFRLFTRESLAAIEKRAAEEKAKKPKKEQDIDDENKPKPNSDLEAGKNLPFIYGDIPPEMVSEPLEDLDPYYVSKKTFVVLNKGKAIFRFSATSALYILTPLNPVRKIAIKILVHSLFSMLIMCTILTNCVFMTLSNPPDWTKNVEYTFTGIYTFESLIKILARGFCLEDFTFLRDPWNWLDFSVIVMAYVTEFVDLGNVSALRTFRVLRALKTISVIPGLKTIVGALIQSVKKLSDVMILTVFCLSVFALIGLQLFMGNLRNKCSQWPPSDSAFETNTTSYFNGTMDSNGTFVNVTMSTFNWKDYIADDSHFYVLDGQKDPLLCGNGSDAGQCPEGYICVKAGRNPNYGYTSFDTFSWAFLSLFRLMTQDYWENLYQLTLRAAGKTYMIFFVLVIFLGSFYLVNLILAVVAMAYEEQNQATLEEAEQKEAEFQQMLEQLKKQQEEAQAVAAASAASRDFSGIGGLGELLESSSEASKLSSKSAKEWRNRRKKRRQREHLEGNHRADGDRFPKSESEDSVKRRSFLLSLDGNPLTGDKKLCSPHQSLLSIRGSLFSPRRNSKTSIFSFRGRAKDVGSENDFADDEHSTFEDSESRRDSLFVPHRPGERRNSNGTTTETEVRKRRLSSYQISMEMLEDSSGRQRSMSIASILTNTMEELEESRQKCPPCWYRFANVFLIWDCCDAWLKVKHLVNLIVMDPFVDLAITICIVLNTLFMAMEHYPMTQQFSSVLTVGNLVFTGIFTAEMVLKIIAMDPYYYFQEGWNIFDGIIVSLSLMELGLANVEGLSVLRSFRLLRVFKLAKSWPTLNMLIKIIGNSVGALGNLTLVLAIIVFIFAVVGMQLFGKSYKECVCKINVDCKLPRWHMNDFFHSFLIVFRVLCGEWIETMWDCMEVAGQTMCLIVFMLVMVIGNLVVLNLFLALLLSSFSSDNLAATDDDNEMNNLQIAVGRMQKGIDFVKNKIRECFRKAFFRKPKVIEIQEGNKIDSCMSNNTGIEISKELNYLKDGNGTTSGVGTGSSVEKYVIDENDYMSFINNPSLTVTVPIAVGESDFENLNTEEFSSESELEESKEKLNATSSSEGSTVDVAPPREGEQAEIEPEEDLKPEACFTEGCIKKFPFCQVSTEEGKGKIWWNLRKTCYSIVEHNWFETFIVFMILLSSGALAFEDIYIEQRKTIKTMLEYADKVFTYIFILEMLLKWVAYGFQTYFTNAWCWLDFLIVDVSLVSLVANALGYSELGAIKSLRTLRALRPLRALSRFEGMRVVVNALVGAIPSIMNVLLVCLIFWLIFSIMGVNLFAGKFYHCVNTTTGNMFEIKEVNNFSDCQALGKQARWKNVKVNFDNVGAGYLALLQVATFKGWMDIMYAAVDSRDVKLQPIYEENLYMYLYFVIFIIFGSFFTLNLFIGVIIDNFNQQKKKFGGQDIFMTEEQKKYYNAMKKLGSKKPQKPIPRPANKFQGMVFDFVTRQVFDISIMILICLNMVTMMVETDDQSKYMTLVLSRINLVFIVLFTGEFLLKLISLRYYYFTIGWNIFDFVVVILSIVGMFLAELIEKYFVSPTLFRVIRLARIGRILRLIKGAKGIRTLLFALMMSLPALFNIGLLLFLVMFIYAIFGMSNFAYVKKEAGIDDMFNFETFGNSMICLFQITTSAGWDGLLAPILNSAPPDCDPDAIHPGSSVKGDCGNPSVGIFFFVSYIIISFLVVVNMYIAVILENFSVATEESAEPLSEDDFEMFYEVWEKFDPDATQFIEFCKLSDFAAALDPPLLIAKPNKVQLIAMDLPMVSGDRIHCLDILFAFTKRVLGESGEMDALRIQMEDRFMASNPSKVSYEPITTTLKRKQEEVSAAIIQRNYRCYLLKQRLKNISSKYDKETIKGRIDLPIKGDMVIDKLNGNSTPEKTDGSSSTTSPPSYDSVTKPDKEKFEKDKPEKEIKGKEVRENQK", "experiment": "Frequency-dependent inhibition of rat Nav1.3 expressed in HEK293 cells assessed as current amplitude at 10 uM by whole cell patch-clamp electrophysiology", "assay_type": "cell-based", "method_in_brief": "(§1)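 Stable HEK293 lines expressing hNav1.1, rNav1.3, hNav1.7 or hNav1.5 were recorded by whole-cell voltage clamp at room temperature, with 10 μM compound versus 0.1% DMSO. A 30-pulse train was applied, and the read-out was the fraction of current remaining at the last pulse normalized to the first. Nav1.5 used hyperpolarized protocols.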"}, "[2]": {"species_on_record": "Rattus norvegicus", "experiment": "Effect on steady state activation of voltage-gated sodium channel in rat embryonic cortical neurons at 10 uM by whole cell patch-clamp electrophysiology", "method_in_brief": "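Rat embryonic day 19 cortical neurons, cultured 7–10 days, were whole-cell voltage-clamped at room temperature with 1–2 MΩ electrodes, with compound at 10 μM and 0.1% DMSO as control. Fast inactivation: 500 ms prepulses, then a test pulse. Activation: conductance G = I/(Vm − Vrev). V1/2 and k came from Boltzmann fits to individual cells, averaged (mean ± SEM), 5–7 cells per condition.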"}, "[3]": {"molecular_target": "Sodium channel protein type 1 subunit alpha (Homo sapiens) (UniProt P35498)", "experiment": "Inhibition of human Nav1.1 expressed in HEK293 cells assessed as half-maximal voltage for steady state activation at 10 uM by whole cell patch-clamp electrophysiology (reference value: -24.69 +/-1.52 mV)", "assay_type": "cell-based"}, "[4]": {"test_system": "Rattus norvegicus", "experiment": "Toxicity in po dosed Sprague-Dawley rat assessed as decrease in thymus weight administered via gavage", "assay_type": "organism-based", "conditions": "in vivo", "method_in_brief": "(§2)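 Non-GLP repeated-dose study: female Sprague-Dawley rats given compound by oral gavage once daily for 7 days at 20, 60 and 180 mg/kg/day. Endpoints included weight bearing, gait coordination, respiratory rate, relative organ weights (liver, spleen, thymus), clinical chemistry and gross pathology; NOAEL derived.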"}, "[5]": {"molecular_target": "Cytochrome P450 3A5 (Homo sapiens, UniProt P20815)", "sequence (P20815 whole entry)": "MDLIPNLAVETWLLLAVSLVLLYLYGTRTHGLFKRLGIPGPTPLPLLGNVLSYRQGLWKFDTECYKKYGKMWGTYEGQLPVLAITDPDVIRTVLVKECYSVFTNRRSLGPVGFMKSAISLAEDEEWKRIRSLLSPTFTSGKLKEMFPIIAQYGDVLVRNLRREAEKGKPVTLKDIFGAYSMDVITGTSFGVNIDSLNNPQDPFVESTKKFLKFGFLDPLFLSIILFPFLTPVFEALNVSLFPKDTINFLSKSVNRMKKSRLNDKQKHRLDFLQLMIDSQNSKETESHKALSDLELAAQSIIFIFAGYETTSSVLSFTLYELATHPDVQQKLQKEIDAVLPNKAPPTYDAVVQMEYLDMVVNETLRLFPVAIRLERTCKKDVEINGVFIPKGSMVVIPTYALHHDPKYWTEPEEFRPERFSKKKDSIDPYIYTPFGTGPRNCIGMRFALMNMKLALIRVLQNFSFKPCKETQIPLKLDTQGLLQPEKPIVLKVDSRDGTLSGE", "experiment": "Inhibition of human CYP3A5 at 10 uM", "assay_type": "ADME", "method_in_brief": "(§3)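 Test compound at 10 μM against a human CYP450 panel (CYP1A2, 2B6, 2C8, 2C9, 2C19, 2D6, 3A4/5). Direct inhibition was measured, and time-dependent inhibition was measured after a 30-min preincubation.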"}, "[6]": {"molecular_target": "Sodium channel protein type 9 subunit alpha (Homo sapiens) (UniProt Q15858)", "sequence (Q15858 whole entry, looked up)": "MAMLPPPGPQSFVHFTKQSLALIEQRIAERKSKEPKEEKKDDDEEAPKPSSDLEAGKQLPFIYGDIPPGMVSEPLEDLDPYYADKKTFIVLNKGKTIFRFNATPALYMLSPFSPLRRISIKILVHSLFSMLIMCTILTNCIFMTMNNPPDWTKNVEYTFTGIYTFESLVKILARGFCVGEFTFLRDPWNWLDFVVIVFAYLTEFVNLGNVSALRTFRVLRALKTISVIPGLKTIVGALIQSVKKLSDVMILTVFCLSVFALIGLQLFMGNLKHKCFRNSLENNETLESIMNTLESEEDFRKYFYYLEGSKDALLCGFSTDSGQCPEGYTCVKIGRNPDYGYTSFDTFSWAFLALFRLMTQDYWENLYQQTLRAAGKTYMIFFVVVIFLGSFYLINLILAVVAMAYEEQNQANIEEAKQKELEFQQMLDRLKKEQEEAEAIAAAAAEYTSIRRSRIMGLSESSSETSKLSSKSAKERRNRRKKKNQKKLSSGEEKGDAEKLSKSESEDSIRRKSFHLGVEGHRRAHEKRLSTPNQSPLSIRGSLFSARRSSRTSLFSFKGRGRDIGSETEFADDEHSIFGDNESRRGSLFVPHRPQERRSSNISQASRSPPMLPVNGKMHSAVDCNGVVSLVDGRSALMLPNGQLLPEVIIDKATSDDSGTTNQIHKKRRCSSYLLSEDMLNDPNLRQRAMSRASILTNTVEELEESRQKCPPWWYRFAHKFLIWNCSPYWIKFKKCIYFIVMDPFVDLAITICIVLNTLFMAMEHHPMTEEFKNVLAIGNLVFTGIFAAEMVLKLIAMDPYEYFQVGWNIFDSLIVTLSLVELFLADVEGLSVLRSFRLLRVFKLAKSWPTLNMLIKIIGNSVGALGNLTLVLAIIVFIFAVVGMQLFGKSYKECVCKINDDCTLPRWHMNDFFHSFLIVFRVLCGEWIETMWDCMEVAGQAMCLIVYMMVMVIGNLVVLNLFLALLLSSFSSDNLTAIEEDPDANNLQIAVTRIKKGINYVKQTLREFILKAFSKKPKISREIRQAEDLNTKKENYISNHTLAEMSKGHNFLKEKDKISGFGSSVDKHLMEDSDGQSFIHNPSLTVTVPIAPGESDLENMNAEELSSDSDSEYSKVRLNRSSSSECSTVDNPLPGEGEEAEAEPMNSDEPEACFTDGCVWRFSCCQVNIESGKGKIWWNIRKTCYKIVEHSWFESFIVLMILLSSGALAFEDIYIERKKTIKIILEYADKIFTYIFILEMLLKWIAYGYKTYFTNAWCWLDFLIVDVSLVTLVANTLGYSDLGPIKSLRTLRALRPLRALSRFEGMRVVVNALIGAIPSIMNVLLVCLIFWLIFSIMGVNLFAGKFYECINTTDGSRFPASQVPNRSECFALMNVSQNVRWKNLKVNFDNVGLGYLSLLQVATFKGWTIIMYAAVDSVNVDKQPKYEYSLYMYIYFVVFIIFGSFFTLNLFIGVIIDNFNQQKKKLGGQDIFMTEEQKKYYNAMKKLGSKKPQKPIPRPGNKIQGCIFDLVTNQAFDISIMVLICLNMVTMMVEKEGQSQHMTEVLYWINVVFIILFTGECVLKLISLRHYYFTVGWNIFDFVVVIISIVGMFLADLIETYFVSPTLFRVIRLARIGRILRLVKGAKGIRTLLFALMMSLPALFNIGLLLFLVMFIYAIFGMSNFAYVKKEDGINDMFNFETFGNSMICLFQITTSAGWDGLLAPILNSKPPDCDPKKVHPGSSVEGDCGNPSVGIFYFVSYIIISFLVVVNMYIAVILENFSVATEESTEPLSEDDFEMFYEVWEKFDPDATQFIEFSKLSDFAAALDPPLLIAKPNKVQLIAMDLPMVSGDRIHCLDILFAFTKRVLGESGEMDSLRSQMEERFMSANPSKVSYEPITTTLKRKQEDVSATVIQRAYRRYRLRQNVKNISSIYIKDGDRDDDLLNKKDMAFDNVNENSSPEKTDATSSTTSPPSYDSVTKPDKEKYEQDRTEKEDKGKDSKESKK", "experiment": "Inhibition of human Nav1.7 expressed in HEK293 cells assessed as transition of channels to slow-inactivated state at 10 uM measured at -50 mV by whole cell patch-clamp electrophysiology", "assay_type": "cell-based", "method_in_brief": "(§4)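 HEK293 cells stably expressing hNav1.1, rNav1.3, hNav1.7 or hNav1.5 were grown in DMEM with 10% FBS. Recordings were whole-cell voltage clamp at room temperature, with 10 μM compound versus 0.1% DMSO. Slow inactivation at −50 mV was calculated as 1 minus normalized peak INa. Nav1.5 used hyperpolarized protocols. Data are from 5–6 cells.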"}, "[7]": {"molecular_target": "Voltage-gated inwardly rectifying potassium channel KCNH2 (Homo sapiens, UniProt Q12809)", "experiment": "Binding affinity to human ERG at 30 uM by PatchExpress analysis"}, "[8]": {"experiment": "Behavioural toxicity in ip dosed albino Sprague-Dawley rat measured at 2 hrs", "assay_type": "organism-based", "conditions": "in vivo"}, "[9]": {"molecular_target": "Sodium channel protein type 3 subunit alpha (Rattus norvegicus) (UniProt P08104)", "experiment": "Inhibition of rat Nav1.3 expressed in HEK293 cells assessed as transition of channels to slow-inactivated state at 10 uM measured at -50 mV by whole cell patch-clamp electrophysiology", "assay_type": "cell-based", "method_in_brief": "as §4"}, "[10]": {"experiment": "Half life in Sprague-Dawley rat at 20 mg/kg, po", "assay_type": "ADME, organism-based", "conditions": "in vivo", "method_in_brief": "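Pharmacokinetics in Sprague-Dawley rats given a single iv dose of 5 mg/kg or an oral dose of 20 mg/kg.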"}, "[11]": {"species_on_record": "Rattus norvegicus", "experiment": "Inhibition of voltage-gated sodium channel in rat embryonic cortical neurons assessed as decrease in fraction of current available at 10 uM measured at -50 mV by whole cell patch-clamp electrophysiology", "method_in_brief": "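Embryonic cortical neurons were treated with 10 μM compound or 0.1% DMSO, whole-cell voltage clamp at room temperature. Slow inactivation was assessed at −50 mV, with the fraction inactivated taken as 1 minus the normalized INa. Student's t-test; 5–8 cells per condition.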"}, "[12]": {"test_system": "CAD", "experiment": "Frequency-dependent inhibition of voltage-gated sodium channel in mouse CAD cells assessed as decrease in current amplitude at 10 uM by whole cell patch-clamp electrophysiology", "assay_type": "cell-based", "method_in_brief": "(§5)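 CAD cells, whole-cell voltage clamp at room temperature, with compound at 1, 10 or 30 μM against 0.1% DMSO. Thirty identical test pulses were given at 10 Hz. Current was normalized as peak at pulse N over pulse 1, and the maximal decrement was read at the end of the train. One-way ANOVA with Dunnett's test; 4–10 cells per condition.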"}, "[13]": {"molecular_target": "Sodium channel protein type 9 subunit alpha (Homo sapiens) (UniProt Q15858)", "experiment": "Frequency-dependent inhibition of human Nav1.7 expressed in HEK293 cells assessed as current amplitude at 10 uM by whole cell patch-clamp electrophysiology", "assay_type": "cell-based", "method_in_brief": "as §1"}, "[14]": {"test_system": "CAD", "experiment": "Inhibition of voltage-gated sodium channel in mouse CAD cells assessed as transition of channels to slow-inactivated state by whole cell patch-clamp electrophysiology", "assay_type": "cell-based", "method_in_brief": "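CAD cells were grown in Ham's F12/DMEM with 10% FBS at 37 °C and 5% CO2, then recorded by whole-cell voltage clamp at room temperature. A concentration range of compound was tested versus 0.1% DMSO. Slow inactivation was measured at −50 and +20 mV, and IC50 was derived from concentration-response curves.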"}, "[15]": {"experiment": "Protective index, ratio of TD50 for behavioural toxicity in ip dosed albino Sprague-Dawley rat to ED50 for anticonvulsant activity in ip dosed MES albino Sprague-Dawley rat model", "assay_type": "organism-based", "conditions": "in vivo, read-out: Ratio TD50/ED50", "method_in_brief": "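Male albino Sprague-Dawley rats were dosed ip or orally. […] Protective index = TD50/ED50, the ED50 taken from maximal electroshock by the same route.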"}, "[16]": {"test_system": "CAD", "experiment": "Frequency-dependent inhibition of voltage-gated sodium channel in mouse CAD cells assessed as decrease in current amplitude at 30 uM by whole cell patch-clamp electrophysiology", "assay_type": "cell-based", "method_in_brief": "as §5"}, "[17]": {"test_system": "Rattus norvegicus", "experiment": "Toxicity in po dosed Sprague-Dawley rat assessed as changes in respiratory rate administered via gavage", "assay_type": "organism-based", "conditions": "in vivo", "method_in_brief": "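Non-GLP 7-day repeated-dose study in female Sprague-Dawley rats given oral gavage at 20, 60 and 180 mg/kg/day. Endpoints were weight bearing, gait coordination, respiratory rate, relative organ weights, clinical chemistry and gross pathology, with NOAEL determined.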"}, "[18]": {"test_system": "Rattus norvegicus", "experiment": "Toxicity in po dosed Sprague-Dawley rat assessed as increase in liver weight administered via gavage", "assay_type": "organism-based", "conditions": "in vivo", "method_in_brief": "as §2"}, "[19]": {"molecular_target": "Sodium channel protein type 9 subunit alpha (Homo sapiens) (UniProt Q15858)", "experiment": "Inhibition of human Nav1.7 expressed in HEK293 cells assessed as half-maximal voltage for steady state fast-inactivation at 10 uM by whole cell patch-clamp electrophysiology (reference value: -61.11 +/-3.02 mV)", "assay_type": "cell-based"}, "[20]": {"test_system": "Mus musculus", "experiment": "Anticonvulsant activity in ip dosed albino Carworth Farms No. 1 mouse measured at 0.25 hrs by maximal electroshock seizure test", "assay_type": "functional", "conditions": "Carworth Farms No. 1, ip", "method_in_brief": "(§6)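 Screened under the NIH anticonvulsant program in male albino Carworth Farms No. 1 mice (ip) and male albino Sprague-Dawley rats (ip or oral). Protection tested by maximal electroshock or 6 Hz (32 mA) psychomotor stimulation.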"}, "[21]": {"test_system": "Rattus norvegicus", "experiment": "Toxicity in po dosed Sprague-Dawley rat assessed as changes in body weight administered via gavage", "assay_type": "organism-based", "conditions": "in vivo"}, "[22]": {"test_system": "Rattus norvegicus", "experiment": "Anticonvulsant activity in po dosed albino Sprague-Dawley rat measured at 2 hrs by maximal electroshock seizure test", "assay_type": "functional", "method_in_brief": "as §6"}, "[23]": {"molecular_target": "Cytochrome P450 2D6 (Homo sapiens, UniProt P10635)", "sequence (P10635 whole entry)": "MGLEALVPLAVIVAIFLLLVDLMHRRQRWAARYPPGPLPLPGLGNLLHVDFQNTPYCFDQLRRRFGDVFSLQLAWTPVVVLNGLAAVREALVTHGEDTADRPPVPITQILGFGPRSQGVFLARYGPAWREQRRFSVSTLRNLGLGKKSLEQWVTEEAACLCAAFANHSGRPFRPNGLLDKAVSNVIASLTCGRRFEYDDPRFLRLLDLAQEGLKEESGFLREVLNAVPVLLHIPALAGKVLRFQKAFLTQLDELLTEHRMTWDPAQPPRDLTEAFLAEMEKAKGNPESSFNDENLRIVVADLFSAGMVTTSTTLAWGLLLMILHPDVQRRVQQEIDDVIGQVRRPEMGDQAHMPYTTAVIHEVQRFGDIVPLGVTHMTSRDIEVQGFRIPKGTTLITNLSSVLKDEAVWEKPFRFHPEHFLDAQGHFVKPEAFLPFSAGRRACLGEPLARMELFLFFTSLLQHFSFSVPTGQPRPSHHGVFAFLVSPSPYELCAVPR", "experiment": "Inhibition of human CYP2D6 at 10 uM", "assay_type": "ADME", "method_in_brief": "as §3"}},
  "note": "Calls of active or inactive are those of the source. The rule behind the calls is not given here.",
  "data": [
    {"molecule": "COC[C@@H](NC(C)=O)C(=O)NCc1ccc(Oc2cccc(OC(F)(F)F)c2)cc1", "values": [
      {"measurement": "inhibition", "setting": "[1]", "result": "inactive"},
      {"measurement": "Activity", "setting": "[2]", "result": "inactive"},
      {"measurement": "V1/2", "setting": "[3]", "result": -24.4, "unit": "mV"},
      {"measurement": "Activity", "setting": "[4]", "result": "Toxic"},
      {"measurement": "inhibition (INH)", "setting": "[5]", "result": "Not Active"},
      {"measurement": "inhibition", "setting": "[6]", "result": "Active"},
      {"measurement": "Activity", "setting": "[7]", "result": "Not Active"},
      {"measurement": "TD50 at 2 h", "setting": "[8]", "result": 54, "unit": "mg/kg"},
      {"measurement": "inhibition", "setting": "[9]", "result": "Active"},
      {"measurement": "half-life", "setting": "[10]", "result": 278, "unit": "min"},
      {"measurement": "inhibition", "setting": "[11]", "result": "Active"},
      {"measurement": "inhibition", "setting": "[12]", "result": 39, "unit": "%"},
      {"measurement": "inhibition", "setting": "[13]", "result": "inactive"},
      {"measurement": "inhibition", "setting": "[14]", "result": "Dose-dependent effect"},
      {"measurement": "selectivity ratio", "setting": "[15]", "result": 9.5},
      {"measurement": "inhibition", "setting": "[16]", "result": 44, "unit": "%"},
      {"measurement": "Activity", "setting": "[17]", "result": "Toxic"},
      {"measurement": "Activity", "setting": "[18]", "result": "Toxic"},
      {"measurement": "V1/2", "setting": "[19]", "result": -81.3, "unit": "mV"},
      {"measurement": "ED50", "setting": "[20]", "result": 6.5, "unit": "mg/kg"},
      {"measurement": "Activity", "setting": "[21]", "result": "Toxic"},
      {"measurement": "ED50", "setting": "[22]", "result": 8.3, "unit": "mg/kg"},
      {"measurement": "inhibition (INH)", "setting": "[23]", "result": "Not Active"}
    ]}
  ]
}
